The values below come from ChEMBL document CHEMBL4219177, “Synthesis and evaluation of the antibacterial activities of aryl substituted dihydrotriazine derivatives” (Bioorg Med Chem Lett, 2018).

Experiment [1] deals with Staphylococcus aureus. Description: Antibacterial activity against Staphylococcus aureus 4220 after 24 hrs by two-fold serial dilution method. As to conditions: RN4220, 24 h. It is filed as functional. In short, it runs like this:
(§1)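 Broth microdilution MIC. Bacteria were grown to mid-log phase in Mueller-Hinton broth, diluted 1000-fold, and inoculated at 10^5 CFU/mL. Compounds in DMSO (final ≤0.05%) were tested as two-fold serial dilutions from 64 to 0.25. Plates were incubated 24 h at 37 °C and growth read as absorbance at 650 nm. MIC = concentration completely inhibiting growth. Experiments were run three times.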

The subject of experiment [2] is Staphylococcus aureus. Description: Antibacterial activity against quinolone-resistant Staphylococcus aureus isolate CCARM 3505 after 24 hrs by two-fold serial dilution method. It is filed as functional. Particulars: isolate CCARM 3505, 24 h. Summed up:
as §1

Experiment [3] concerns Staphylococcus aureus. Put plainly: Antibacterial activity against methicillin-resistant Staphylococcus aureus isolate CCARM 3167 after 24 hrs by two-fold serial dilution method. It is filed as functional. As to conditions: isolate CCARM 3167, 24 h.
In experiment [4] the test system is Streptococcus mutans. Description: Antibacterial activity against Streptococcus mutans 3289 after 24 hrs by two-fold serial dilution method. It is filed as functional. As to conditions: Streptococcus mutans, 3289, 24 h.
Experiment [5] has as its system Candida albicans. Put plainly: Antifungal activity against Candida albicans 7535 after 24 hrs by two-fold serial dilution method. It is filed as functional. As to conditions: Candida albicans, 7535, 24 h.
For experiment [6], the system named is Escherichia coli. Put plainly: Antibacterial activity against Escherichia coli 1924 after 24 hrs by two-fold serial dilution method. Particulars: Escherichia coli, 1924, 24 h. It is filed as functional. In short, it runs like this:
(§2)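 Bacteria grown to mid-log phase in Mueller-Hinton broth, diluted 1000-fold, and inoculated at 10^5 CFU/mL. Compounds were dissolved in DMSO (final ≤0.05%) and two-fold serially diluted. MIC was the lowest concentration giving complete growth inhibition after 24 h at 37 °C, with growth read as absorbance at 650 nm. Each experiment was run three times.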

For experiment [7], the system named is Pseudomonas aeruginosa. Description: Antibacterial activity against Pseudomonas aeruginosa 2742 after 24 hrs by two-fold serial dilution method. It is filed as functional. As to conditions: Pseudomonas aeruginosa, 2742, 24 h. In short, it runs like this:
as §2

The test system of experiment [8] is Salmonella typhimurium. Put plainly: Antibacterial activity against Salmonella typhimurium 2421 after 24 hrs by two-fold serial dilution method. Particulars: Salmonella enterica, 2421, 24 h. It is filed as functional, Salmonella enterica subsp. enterica serovar Typhimurium. In short, it runs like this:
as §2

The subject of experiment [9] is L02. Description: Cytotoxicity against human L02 cells assessed as growth inhibition after 24 hrs by MTT assay. It is filed as cell-based. Particulars: L02, 24 h.
For experiment [10], the system named is Staphylococcus aureus. Put plainly: Potency index, ratio of moxifloxacin MIC to compound MIC for quinolone-resistant Staphylococcus aureus isolate CCARM 3505. It is filed as functional.
For experiment [11], the system named is Staphylococcus aureus. Description: Potency index, ratio of gatifloxacin MIC to compound MIC for quinolone-resistant Staphylococcus aureus isolate CCARM 3505. It is filed as functional.
In experiment [12] the test system is Escherichia coli. Put plainly: Potency index, ratio of moxifloxacin MIC to compound MIC for Escherichia coli 1924. It is filed as functional.
Experiment [13] concerns Escherichia coli. Description: Potency index, ratio of gatifloxacin MIC to compound MIC for Escherichia coli 1924. It is filed as functional.
Experiment [14] addresses Dihydrofolate reductase (Staphylococcus aureus) (UniProt P0A017). Put plainly: Inhibition of Staphylococcus aureus DHFR at 10 uM after 1.5 hrs by ELISA relative to control. As to conditions: Staphylococcus aureus subsp. aureus RN4220.

Converted amounts (≈) assume the structure as drawn. Where only a bound is given, the exact number is not on record here.

Dihydrofolate reductase (Staphylococcus aureus), sequence (P0A017 2-159 limits assumed): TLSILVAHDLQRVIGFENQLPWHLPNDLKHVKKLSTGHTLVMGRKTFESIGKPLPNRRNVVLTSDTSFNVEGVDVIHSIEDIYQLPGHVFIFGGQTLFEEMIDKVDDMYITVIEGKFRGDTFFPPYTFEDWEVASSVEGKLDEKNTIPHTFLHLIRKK

Turning to `CN(C)C1=NC(c2ccc3cc(OCc4ccc(Cl)cc4Cl)ccc3c2)N=C(N)N1` (stereo not drawn), the MIC in experiment [1] turned out to be 1.13 µM (≈ 0.5 µg/mL); in [2], 0.5 µg/mL (≈ 1.13 µM); in experiment [3] it was 2.27 µM (≈ 1 µg/mL); in experiment [4], 1 µg/mL (≈ 2.26 µM); in experiment [5], 1 µg/mL (≈ 2.26 µM); in [6] it was 0.5 µg/mL (≈ 1.13 µM). For the same molecule, the MIC in [7] and in experiment [8] was 64 µg/mL (≈ 145 µM) throughout. The IC50 in [9] is 58.9 µM. In addition, the Ratio in experiment [10] came to 8; in [11], 16; in experiment [12], 4; in experiment [13], 4. For the same molecule, in experiment [14], the inhibition worked out at 58%.

Take `CN(C)C1=NC(c2ccc(/C=C/C(=O)c3ccc(Cl)cc3Cl)cc2)N=C(N)N1` (stereo not drawn): the MIC in experiment [1] stood at 19.3 µM (≈ 8.02 µg/mL); in experiment [2] it was 8 µg/mL (≈ 19.2 µM); in experiment [3], 19.3 µM (≈ 8.02 µg/mL); in experiment [4], 4 µg/mL (≈ 9.61 µM); in experiment [5], 8 µg/mL (≈ 19.2 µM); in experiment [6] it was 8 µg/mL (≈ 19.2 µM). In addition, the MIC is 64 µg/mL (≈ 154 µM) in [7] and above 64 µg/mL in [8]. The IC50 in experiment [9] was determined as 45.1 µM.
